Data published in ChEMBL document CHEMBL4152234, “Aminobenzothiazole derivatives stabilize the thermolabile p53 cancer mutant Y220C and show anticancer activity in p53-Y220C cell lines” (Eur J Med Chem, 2018).

Experiments:
[1] = target: T1, Cellular tumor antigen p53 (Homo sapiens, UniProt P04637); test: Activation of p53 in human NUGC4 cells assessed as change in GADD45A mRNA level at 60 uM after 18 hrs by RT-PCR method relative to control; format: cell-based; conditions: read-out: FC
Procedure, shortened: (§1)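 p53 signaling qPCR array of 84 p53-pathway genes. Cells were treated in 6-well plates for 18 h with 0.5% DMSO in compound and control samples. Total RNA was extracted and fold-changes were obtained by the ΔΔCt method against untreated control, with β2-microglobulin (B2M) as housekeeping gene. Two independent biological replicates per cell line.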

[2] = target: T1, Cellular tumor antigen p53; test: Activation of p53 in human NUGC4 cells assessed as change in TP53 mRNA level at 60 uM after 18 hrs by RT-PCR method relative to control; format: cell-based; conditions: read-out: FC
[3] = target: T1, Cellular tumor antigen p53; test: Activation of p53 in human NUGC4 cells assessed as change in JUN mRNA level at 60 uM after 18 hrs by RT-PCR method relative to control; format: cell-based; conditions: read-out: FC; procedure, shortened: as §1
[4] = test system: Cellular tumor antigen p53 (Homo sapiens), P04637 [Y220C]; test: Activation of p53 Y220C mutant in human NUGC3 cells assessed as change in E2F1 mRNA level at 60 uM after 18 hrs by RT-PCR method relative to control; format: cell-based
Procedure, shortened: (§2)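 p53 signalling qPCR array covering 84 genes. Cells were exposed for 18 h, with 0.5% DMSO in both compound and control samples. Total RNA was extracted and purified. Fold-changes were calculated by ΔΔCt using β2-microglobulin (B2M) as the housekeeping gene. Two independent biological replicates were run per cell line.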

[5] = target: T1, Cellular tumor antigen p53; test: Activation of p53 in human NUGC4 cells assessed as change in ATM mRNA level at 60 uM after 18 hrs by RT-PCR method relative to control; format: cell-based; conditions: read-out: FC
Procedure, shortened: (§3)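 p53 signalling qPCR array covering 84 p53 pathway genes. Cells were exposed for 18 h, and compound and control wells both held 0.5% DMSO. Total RNA was extracted and purified. Fold-changes were calculated by the ΔΔCt method against the untreated sample, with β2-microglobulin (B2M) as the housekeeping gene. Each cell line was run in two independent biological replicates.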

[6] = test system: Cellular tumor antigen p53 (Homo sapiens), P04637 [Y220C]; test: Activation of p53 Y220C mutant in human NUGC3 cells assessed as change in PPM1D mRNA level at 60 uM after 18 hrs by RT-PCR method relative to control; format: cell-based; procedure, shortened: as §3
[7] = test system: Cellular tumor antigen p53 (Homo sapiens), P04637 [Y220C]; test: Activation of p53 Y220C mutant in human NUGC3 cells assessed as change in KAT2B mRNA level at 60 uM after 18 hrs by RT-PCR method relative to control; format: cell-based; procedure, shortened: as §3
[8] = Solubility of the compound in water; format: physicochemical; conditions: buffer
[9] = test system: Cellular tumor antigen p53 (Homo sapiens), P04637 [Y220C]; test: Activation of p53 Y220C mutant in human NUGC3 cells assessed as change in NFKB1 mRNA level at 60 uM after 18 hrs by RT-PCR method relative to control; format: cell-based; procedure, shortened: as §3
[10] = target: T1, Cellular tumor antigen p53; test: Activation of p53 in human NUGC4 cells assessed as change in FADD mRNA level at 60 uM after 18 hrs by RT-PCR method relative to control; format: cell-based; conditions: read-out: FC; procedure, shortened: as §1
[11] = target: T1, Cellular tumor antigen p53; test: Activation of p53 in human NUGC4 cells assessed as change in IL6 mRNA level at 60 uM after 18 hrs by RT-PCR method relative to control; format: cell-based; conditions: read-out: FC; procedure, shortened: as §1
[12] = target: T1, Cellular tumor antigen p53; test: Activation of p53 in human NUGC4 cells assessed as change in BRCA2 mRNA level at 60 uM after 18 hrs by RT-PCR method relative to control; format: cell-based; conditions: read-out: FC; procedure, shortened: as §1
[13] = test system: Cellular tumor antigen p53 (Homo sapiens), P04637 [Y220C]; test: Activation of p53 Y220C mutant in human NUGC3 cells assessed as change in PIDD1 mRNA level at 60 uM after 18 hrs by RT-PCR method relative to control; format: cell-based; procedure, shortened: as §3
[14] = test system: Cellular tumor antigen p53 (Homo sapiens), P04637 [Y220C]; test: Activation of p53 Y220C mutant in human NUGC3 cells assessed as change in APAF1 mRNA level at 60 uM after 18 hrs by RT-PCR method relative to control; format: cell-based; procedure, shortened: as §2
[15] = test system: Cellular tumor antigen p53 (Homo sapiens), P04637 [Y220C]; test: Activation of p53 Y220C mutant in human NUGC3 cells assessed as change in GADD45A mRNA level at 60 uM after 18 hrs by RT-PCR method relative to control; format: cell-based; procedure, shortened: as §2
[16] = test system: Cellular tumor antigen p53 (Homo sapiens), P04637 [Y220C]; test: Activation of p53 Y220C mutant in human NUGC3 cells assessed as change in CDK4 mRNA level at 60 uM after 18 hrs by RT-PCR method relative to control; format: cell-based; procedure, shortened: as §2
[17] = target: T1, Cellular tumor antigen p53; test: Activation of p53 in human NUGC4 cells assessed as change in PRC1 mRNA level at 60 uM after 18 hrs by RT-PCR method relative to control; format: cell-based; conditions: read-out: FC
[18] = test system: Cellular tumor antigen p53 (Homo sapiens), P04637 [Y220C]; test: Activation of p53 Y220C mutant in human NUGC3 cells assessed as change in BCL2A1 mRNA level at 60 uM after 18 hrs by RT-PCR method relative to control; format: cell-based; procedure, shortened: as §2
[19] = test system: Cellular tumor antigen p53 (Homo sapiens), P04637 [Y220C]; test: Activation of p53 Y220C mutant in human NUGC3 cells assessed as change in TP63 mRNA level at 60 uM after 18 hrs by RT-PCR method relative to control; format: cell-based; procedure, shortened: as §3
[20] = target: T1, Cellular tumor antigen p53; test: Activation of p53 in human NUGC4 cells assessed as change in STAT1 mRNA level at 60 uM after 18 hrs by RT-PCR method relative to control; format: cell-based; conditions: read-out: FC
[21] = target: T1, Cellular tumor antigen p53; test: Activation of p53 in human NUGC4 cells assessed as change in RPRM mRNA level at 60 uM after 18 hrs by RT-PCR method relative to control; format: cell-based; conditions: read-out: FC
[22] = test system: Cellular tumor antigen p53 (Homo sapiens), P04637 [Y220C]; test: Activation of p53 Y220C mutant in human NUGC3 cells assessed as change in BBC3 mRNA level at 60 uM after 18 hrs by RT-PCR method relative to control; format: cell-based; procedure, shortened: as §2
[23] = test system: Cellular tumor antigen p53 (Homo sapiens), P04637 [Y220C]; test: Activation of p53 Y220C mutant in human NUGC3 cells assessed as change in RB1 mRNA level at 60 uM after 18 hrs by RT-PCR method relative to control; format: cell-based; procedure, shortened: as §3
[24] = target: T1, Cellular tumor antigen p53; test: Activation of p53 in human NUGC4 cells assessed as change in CDK1 mRNA level at 60 uM after 18 hrs by RT-PCR method relative to control; format: cell-based; conditions: read-out: FC; procedure, shortened: as §1
[25] = target: T1, Cellular tumor antigen p53; test: Activation of p53 in human NUGC4 cells assessed as change in CDC25A mRNA level at 60 uM after 18 hrs by RT-PCR method relative to control; format: cell-based; conditions: read-out: FC; procedure, shortened: as §1
[26] = target: T1, Cellular tumor antigen p53; test: Activation of p53 in human NUGC4 cells assessed as change in NFKB1 mRNA level at 60 uM after 18 hrs by RT-PCR method relative to control; format: cell-based; conditions: read-out: FC
Procedure, shortened: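 p53-signalling qPCR array (84 pathway genes): cells treated 18 h in 0.5% DMSO, with DMSO-matched controls. Total RNA was extracted and fold-change quantified by the ΔΔCt method with β2-microglobulin (B2M) as housekeeping gene, normalized to the untreated sample. Two independent biological replicates per cell line.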

[27] = target: T1, Cellular tumor antigen p53; test: Activation of p53 in human NUGC4 cells assessed as change in HK2 mRNA level at 60 uM after 18 hrs by RT-PCR method relative to control; format: cell-based; conditions: read-out: FC; procedure, shortened: as §1
[28] = target: T1, Cellular tumor antigen p53; test: Activation of p53 in human NUGC4 cells assessed as change in BRCA1 mRNA level at 60 uM after 18 hrs by RT-PCR method relative to control; format: cell-based; conditions: read-out: FC; procedure, shortened: as §1

CCNC(=O)c1c(O)c(I)c(-n2cccc2)c2sc(N(CC)CC)nc12
fold induction at 60 µM [1]: 1.7 | fold induction at 60 µM [2]: 0.8 | fold induction at 60 µM [3]: 0.7 | fold change (FC) [4]: 1 | fold induction at 60 µM [5]: 1 | fold change (FC) [6]: 0.9 | fold change (FC) [7]: 0.8 | solubility [8]: Insoluble | fold change (FC) [9]: 1.5 | fold induction at 60 µM [10]: 0.9 | fold induction at 60 µM [11]: 7.9 | fold induction at 60 µM [12]: 0.6 | fold change (FC) [13]: 1.2 | fold change (FC) [14]: 1.2 | fold change (FC) [15]: 2.2 | fold change (FC) [16]: 1.3 | fold induction at 60 µM [17]: 0.8 | fold change (FC) [18]: 3.9 | fold change (FC) [19]: 1.5 | fold induction at 60 µM [20]: 0.9 | fold induction at 60 µM [21]: 7.9 | fold change (FC) [22]: 2.6 | fold change (FC) [23]: 0.9 | fold induction at 60 µM [24]: 0.8 | fold induction at 60 µM [25]: 0.4 | fold induction at 60 µM [26]: 0.8 | fold induction at 60 µM [27]: 0.8 | fold induction at 60 µM [28]: 0.7
